Legend:
[1] = system: Rattus norvegicus; test: Antithrombotic activity in Wistar rat assessed as wet thrombus weight at 0.5 umol/kg, iv; assay type: functional
Method in brief: (§1)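 Male Wistar rats (250–300 g) under ip pentobarbital sodium (80.0 mg/kg). Arteriovenous shunt: polyethylene tube holding a weighed 6 cm thread, filled with heparin sodium (50 IU/ml in NS), joins left jugular vein to right carotid artery. Heparin, then compound in NS (kept on ice), injected through the tube; blood flows 15 min. Thread weighed wet, then dry after 2 weeks in a desiccator.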

[2] = system: Rattus norvegicus; test: Antithrombotic activity in Wistar rat assessed as dry thrombus weight at 0.5 umol/kg, iv; assay type: functional; method in brief: as §1
[3] = HPLC retention, log K of the compound
[4] = system: Rattus norvegicus; test: Antithrombotic activity in Wistar rat assessed as wet thrombus weight at […], iv; assay type: functional
[5] = system: Rattus norvegicus; test: Antithrombotic activity in Wistar rat assessed as dry thrombus weight at […], iv; assay type: functional
[6] = system: Rattus norvegicus; test: Antithrombotic activity in Wistar rat assessed as wet thrombus weight at 5 nmol/kg, iv; assay type: functional; method in brief: as §1
[7] = system: Rattus norvegicus; test: Antithrombotic activity in Wistar rat assessed as wet thrombus weight at 0.5 nmol/kg, iv; assay type: functional; method in brief: as §1
[8] = system: Rattus norvegicus; test: Antithrombotic activity in Wistar rat assessed as dry thrombus weight at 5 nmol/kg, iv; assay type: functional; method in brief: as §1
[9] = system: Rattus norvegicus; test: Antithrombotic activity in Wistar rat assessed as dry thrombus weight at 0.5 nmol/kg, iv; assay type: functional; method in brief: as §1
[10] = system: Plasma; test: Inhibition of ADP-induced platelet aggregation in pig platelet rich plasma; assay type: functional, cell-free; settings: Sus scrofa
Method in brief: (§2)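 Pig blood anticoagulated with 0.38% sodium citrate (final). PRP taken at 100 g for 10 min, PPP at 1,500 g for 10 min, platelets adjusted to 2 × 10⁸/ml with autologous PPP. Compound in NS (1–0.01 μmol/L final) added to 0.5 ml PRP. Aggregation induced with PAF (10^-7 mol/L final) or ADP (10^-5 mol/L final), followed turbidimetrically at 37 °C for 5 min. Peak height (Am%) compared with NS control; IC50 derived.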

[11] = system: Plasma; test: Inhibition of PAF-induced platelet aggregation in pig platelet rich plasma; assay type: functional, cell-free; settings: Sus scrofa; method in brief: as §2
[12] = system: Rattus norvegicus; test: Antithrombotic activity in Wistar rat assessed as wet thrombus weight at 0.5 umol/kg, po; assay type: functional
Method in brief: (§3)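 Compound in NS given orally to male Wistar rats (250–300 g), which were then anesthetized with ip pentobarbital sodium (80.0 mg/kg). Thirty min later the carotid artery and jugular vein were exposed. Blood ran 15 min through a polyethylene-tube shunt holding a thread. Wet thrombus weighed, then dry weight recorded after 2 weeks in a desiccator.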

[13] = system: Rattus norvegicus; test: Antithrombotic activity in Wistar rat assessed as dry thrombus weight at 0.5 umol/kg, po; assay type: functional; method in brief: as §3

| SMILES | Activity [1] [mg] | Activity [2] [mg] | log K [3] | further results |
| --- | --- | --- | --- | --- |
| CCC(C)[C@@H]1NC(=O)[C@@H]2Cc3c([nH]c4ccccc34)CN2C1=O (stereo partly drawn) | 12.45 | 3.95 | 1.26 |  |
| CC(=O)Oc1ccccc1C(=O)O [ASPIRIN] |  |  |  | Activity [4]: 7.56 mg; Activity [5]: 2.4 mg |
| O=C1N[C@@H](Cc2ccccc2)C(=O)N2Cc3[nH]c4ccccc4c3C[C@@H]12 | 8.58 | 1.33 | 1.05 | Activity [6]: 13.3 mg; Activity [7]: 15.3 mg; Activity [8]: 2.08 mg; Activity [9]: 2.39 mg |
| CC(C)[C@@H]1NC(=O)[C@@H]2Cc3c([nH]c4ccccc34)CN2C1=O | 8.19 | 1.2 | 0.97 | IC50 [10]: 112 nM; IC50 [11]: 294 nM; Activity [6]: 14.79 mg; Activity [7]: 16.88 mg; Activity [8]: 2.31 mg; Activity [9]: 2.64 mg |
| CSCC[C@@H]1NC(=O)[C@@H]2Cc3c([nH]c4ccccc34)CN2C1=O | 10.41 | 3.28 | 0.97 |  |
| O=C(O)C[C@@H]1NC(=O)[C@@H]2Cc3c([nH]c4ccccc34)CN2C1=O | 12.26 | 3.89 | 0.15 | Activity [12]: 12.42 mg; Activity [13]: 3.94 mg |
| O=C(O)CC[C@@H]1NC(=O)[C@@H]2Cc3c([nH]c4ccccc34)CN2C1=O | 10.42 | 3.31 | 0.21 |  |
| NCCCC[C@@H]1NC(=O)[C@@H]2Cc3c([nH]c4ccccc34)CN2C1=O | 12.78 | 4.06 | -0.26 | Activity [12]: 11.75 mg; Activity [13]: 3.73 mg |
| NC(=O)CC[C@@H]1NC(=O)[C@@H]2Cc3c([nH]c4ccccc34)CN2C1=O | 11.1 | 3.52 | 0.28 |  |
| O=C1N[C@@H](Cc2ccc(O)cc2)C(=O)N2Cc3[nH]c4ccccc4c3C[C@@H]12 | 10.49 | 3.3 | 0.01 |  |
| NC(=O)C[C@@H]1NC(=O)[C@@H]2Cc3c([nH]c4ccccc34)CN2C1=O | 9.54 | 3.03 | 0.21 |  |
| O=C1N[C@@H](CO)C(=O)N2Cc3[nH]c4ccccc4c3C[C@@H]12 | 9.44 | 2.98 | -0.16 |  |
| O=C1NC(CS)C(=O)N2Cc3[nH]c4ccccc4c3C[C@@H]12 (single isomer, unassigned) | 9.06 | 2.88 | 0.71 |  |
| CC(O)[C@@H]1NC(=O)[C@@H]2Cc3c([nH]c4ccccc34)CN2C1=O (stereo partly drawn) | 11.49 | 3.65 | -0.14 |  |
| C[C@@H]1NC(=O)[C@@H]2Cc3c([nH]c4ccccc34)CN2C1=O | 12.05 | 3.83 | 0.47 |  |
| N=C(N)NCCC[C@@H]1NC(=O)[C@@H]2Cc3c([nH]c4ccccc34)CN2C1=O | 8.62 | 1.22 | -0.58 | Activity [6]: 14.52 mg; Activity [7]: 15.71 mg; Activity [8]: 2.27 mg; Activity [9]: 2.45 mg |
| O=C1NCC(=O)N2Cc3[nH]c4ccccc4c3C[C@@H]12 | 10.68 | 3.39 | 0.19 | Activity [12]: 11.57 mg; Activity [13]: 3.67 mg |
| CC(C)C[C@@H]1NC(=O)[C@@H]2Cc3c([nH]c4ccccc34)CN2C1=O | 10.4 | 3.3 | 1.32 |  |

Source: ChEMBL document CHEMBL1143743, “A new class of anti-thrombosis hexahydropyrazino-[1',2':1,6]pyrido-[3,4-b]-indole-1,4-dions: design, synthesis, logK determination, and QSAR analysis” (Bioorg Med Chem, 2007)
